Each molecule was assayed against T1, Polyunsaturated fatty acid 5-lipoxygenase (Homo sapiens) (UniProt P09917) (assay: Inhibition of recombinant human 5-LO expressed in Escherichia coli BL21 (DE3) using arachidonic acid as substrate assessed as residual activity preincubated for 10 mins followed by CaCl2 and substrate addition measured after 10 mins by RP-HPLC analysis).
T1 sequence (whole entry): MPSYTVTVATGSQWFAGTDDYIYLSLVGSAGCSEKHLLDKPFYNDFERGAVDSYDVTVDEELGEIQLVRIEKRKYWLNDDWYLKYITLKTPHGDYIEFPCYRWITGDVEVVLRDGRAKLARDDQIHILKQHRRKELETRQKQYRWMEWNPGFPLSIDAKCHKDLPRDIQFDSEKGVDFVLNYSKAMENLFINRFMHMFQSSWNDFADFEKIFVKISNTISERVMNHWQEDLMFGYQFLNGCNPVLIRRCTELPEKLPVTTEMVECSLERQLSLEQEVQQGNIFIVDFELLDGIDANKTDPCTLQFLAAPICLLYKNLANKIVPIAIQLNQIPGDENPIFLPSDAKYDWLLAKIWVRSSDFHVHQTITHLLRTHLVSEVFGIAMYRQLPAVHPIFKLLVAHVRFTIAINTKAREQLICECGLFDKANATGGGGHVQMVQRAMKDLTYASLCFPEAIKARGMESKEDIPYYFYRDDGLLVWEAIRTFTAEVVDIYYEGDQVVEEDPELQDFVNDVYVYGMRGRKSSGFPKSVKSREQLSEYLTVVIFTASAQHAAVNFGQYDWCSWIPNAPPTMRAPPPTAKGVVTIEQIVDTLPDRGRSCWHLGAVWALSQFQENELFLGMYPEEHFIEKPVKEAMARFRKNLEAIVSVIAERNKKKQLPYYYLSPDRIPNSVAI
Method in brief: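 Human recombinant 5-LO from E. coli BL21(DE3), ATP-agarose semi-purified (0.5 µg/ml), pre-incubated with compound or 0.1% DMSO at 4 °C. It was pre-warmed 30 s at 37 °C, then started with 2 mM CaCl2 plus 20 µM AA. Stopped after 10 min with ice-cold methanol; products by RP-HPLC. Residual activity at 10 µM; IC50 from 4-5 concentrations; n=3-4.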

Compound | Activity
Cc1ccc(S(=O)(=O)N(Cc2ccc(Cl)c(Cl)c2)c2ccc(C(=O)O)cc2)cc1 | 97.6%
Cc1ccc(S(=O)(=O)N(Cc2ccccc2)c2ccc(C(=O)O)cc2)cc1 | 81.1%
Cc1ccc(S(=O)(=O)N(Cc2ccccc2Cl)c2ccc(C(=O)O)cc2)cc1 | 115%
Cc1ccc(S(=O)(=O)N(Cc2cccs2)c2ccc(CC(=O)O)cc2)cc1 | 97%
Cc1ccc(CN(c2ccc(C(=O)O)cc2)S(=O)(=O)c2ccc(C)cc2)cc1 | 93.4%
O=C(O)c1ccc(N(Cc2cccs2)S(=O)(=O)c2ccc(C(=O)O)cc2)cc1 | 93%
O=C(O)c1ccc(N(Cc2cnc3ccccc3c2)S(=O)(=O)c2ccc(-c3ccccc3)cc2)cc1 | 75%
Cc1ccc(S(=O)(=O)N(Cc2cccc(Cl)c2)c2ccc(C(=O)O)cc2)cc1 | 107%
O=C(O)c1ccc(N(Cc2ccc3ccccc3c2)C(=O)c2ccc(-c3ccccc3)cc2)cc1 | 78%
CCCCCCN(c1ccc(C(=O)O)cc1)S(=O)(=O)c1ccc(-c2ccccc2)cc1 | 105%
O=C(O)c1ccc(N(Cc2ccccc2)S(=O)(=O)c2ccc(-c3ccccc3)cc2)cc1 | 96.2%
Cc1ccc(CN(c2ccc(C(=O)O)cc2)S(=O)(=O)c2ccc(-c3ccccc3)cc2)cc1 | 65.6%
O=C(O)c1ccc(N(CC2CCCCC2)S(=O)(=O)c2ccc(-c3ccccc3)cc2)cc1 | 57.5%
Cc1ccc(S(=O)(=O)N(Cc2ccccc2)c2ccc(C(=O)NS(=O)(=O)c3ccccc3)cc2)cc1 | 88.9%
Cc1ccc(S(=O)(=O)N(Cc2cccs2)c2ccc(C(=O)O)cc2)cc1 | 92.7%
O=C(O)c1ccc(N(Cc2cccs2)S(=O)(=O)c2ccc(-c3ccccc3)cc2)cc1 | 66.4%
O=C(O)c1ccc(N(CC2CCCCC2)S(=O)(=O)c2ccc(Oc3ccccc3)cc2)cc1 | 72%
CC(C)(C)c1ccc(CN(c2ccc(C(=O)O)cc2)S(=O)(=O)c2ccc(C(C)(C)C)cc2)cc1 | 50.2%
O=C(O)c1ccc(N(Cc2ccoc2)S(=O)(=O)c2ccc(-c3ccccc3)cc2)cc1 | 110%
O=C(O)c1ccc(N(Cc2ccc3c(c2)OCO3)S(=O)(=O)c2ccc(-c3ccccc3)cc2)cc1 | 88.4%
Cc1ccc(S(=O)(=O)N(Cc2ccc(Oc3ccccc3)cc2)c2ccc(C(=O)O)cc2)cc1 | 61.4%
O=C(O)c1ccc(N(Cc2ccc3c(c2)OCCO3)S(=O)(=O)c2ccc(-c3ccccc3)cc2)cc1 | 117%
Cc1ccc(S(=O)(=O)N(Cc2ccc3ccccc3c2)c2ccc(C(=O)O)cc2)cc1 | 96.7%
COc1cccc(CN(c2ccc(C(=O)O)cc2)S(=O)(=O)c2ccc(-c3ccccc3)cc2)c1 | 78.6%
CCCCN(c1ccc(C(=O)O)cc1)S(=O)(=O)c1ccc(-c2ccccc2)cc1 | 115%

The molecules below were run against T1, Polyunsaturated fatty acid 5-lipoxygenase (Homo sapiens) (assay: Inhibition of 5-LO in human neutrophils using arachidonic acid as substrate assessed as residual activity preincubated for 15 mins followed by substrate addition measured after 10 mins in presence of Ca2+ ionophore A23187 by HPLC analysis).
Method in brief: (§1)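 Human neutrophils (5 × 10^6 in 1 ml PBS with 1 mg/ml glucose) pre-incubated 15 min at 37 °C with compound or 0.1% DMSO, then activated with 1 mM CaCl2 and 2.5 µM A23187, with or without 20 µM AA; 5-LO products measured after 10 min. Residual activity at 10 µM; IC50 by nonlinear regression from 4-5 concentrations; mean ± SEM, n=3-4.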

Compound | Activity
Cc1ccc(S(=O)(=O)N(Cc2ccccc2)c2ccc(C(=O)O)cc2)cc1 | 75.7%
Cc1ccc(S(=O)(=O)N(Cc2ccccc2Cl)c2ccc(C(=O)O)cc2)cc1 | 95.2%
Cc1ccc(S(=O)(=O)N(Cc2cccs2)c2ccc(CC(=O)O)cc2)cc1 | 102%
Cc1ccc(CN(c2ccc(C(=O)O)cc2)S(=O)(=O)c2ccc(C)cc2)cc1 | 96.7%
O=C(O)c1ccc(N(Cc2cccs2)S(=O)(=O)c2ccc(C(=O)O)cc2)cc1 | 112%
Cc1ccc(S(=O)(=O)N(Cc2cccc(Cl)c2)c2ccc(C(=O)O)cc2)cc1 | 84.7%
Cc1ccc(S(=O)(=O)N(Cc2ccccc2)c2ccc(C(=O)NS(=O)(=O)c3ccccc3)cc2)cc1 | 80%
Cc1ccc(S(=O)(=O)N(Cc2cccs2)c2ccc(C(=O)O)cc2)cc1 | 104%

The molecules below were run against T2, Prostaglandin E synthase (Homo sapiens, UniProt O14684) (assay: Inhibition of mPGES-1 isolated from microsomes of interleukin-1 beta-stimulated human A549 cells using PGH2 as substrate preincubated for 15 mins followed by substrate addition measured after 1 min by RP-HPLC analysis).
T2 sequence (O14684 whole entry): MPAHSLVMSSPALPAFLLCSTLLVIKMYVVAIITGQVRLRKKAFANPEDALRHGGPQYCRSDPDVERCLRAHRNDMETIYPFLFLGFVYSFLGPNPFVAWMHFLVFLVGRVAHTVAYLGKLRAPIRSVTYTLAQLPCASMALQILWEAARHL
Method in brief: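 Microsomes from A549 cells treated with IL-1β (1 ng/ml, 72 h), diluted in 0.1 M potassium phosphate pH 7.4 with 2.5 mM glutathione. Pre-incubated 15 min with compound or DMSO, then 20 µM PGH2 (final) for 1 min at 4 °C. IC50 from 4-5 concentrations.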

Compound | IC50
Cc1ccc(S(=O)(=O)N(Cc2ccc(Cl)c(Cl)c2)c2ccc(C(=O)O)cc2)cc1 | 6.3 µM
O=C(O)c1ccc(N(Cc2cnc3ccccc3c2)S(=O)(=O)c2ccc(-c3ccccc3)cc2)cc1 | 4.7 µM
O=C(O)c1ccc(N(Cc2ccc3ccccc3c2)C(=O)c2ccc(-c3ccccc3)cc2)cc1 | 2.9 µM
CCCCCCN(c1ccc(C(=O)O)cc1)S(=O)(=O)c1ccc(-c2ccccc2)cc1 | 1.9 µM
O=C(O)c1ccc(N(Cc2ccccc2)S(=O)(=O)c2ccc(-c3ccccc3)cc2)cc1 | 4 µM
Cc1ccc(CN(c2ccc(C(=O)O)cc2)S(=O)(=O)c2ccc(-c3ccccc3)cc2)cc1 | 5.2 µM
O=C(O)c1ccc(N(CC2CCCCC2)S(=O)(=O)c2ccc(-c3ccccc3)cc2)cc1 | 3.2 µM
Cc1ccc(S(=O)(=O)N(Cc2ccccc2)c2ccc(C(=O)NS(=O)(=O)c3ccccc3)cc2)cc1 | 2.7 µM
O=C(O)c1ccc(N(Cc2cccs2)S(=O)(=O)c2ccc(-c3ccccc3)cc2)cc1 | 4.7 µM
O=C(O)c1ccc(N(CC2CCCCC2)S(=O)(=O)c2ccc(Oc3ccccc3)cc2)cc1 | 2.6 µM
CC(C)(C)c1ccc(CN(c2ccc(C(=O)O)cc2)S(=O)(=O)c2ccc(C(C)(C)C)cc2)cc1 | 3.2 µM
O=C(O)c1ccc(N(Cc2ccc3c(c2)OCO3)S(=O)(=O)c2ccc(-c3ccccc3)cc2)cc1 | 1.9 µM
Cc1ccc(S(=O)(=O)N(Cc2ccc(Oc3ccccc3)cc2)c2ccc(C(=O)O)cc2)cc1 | 5.3 µM
O=C(O)c1ccc(N(Cc2ccc3c(c2)OCCO3)S(=O)(=O)c2ccc(-c3ccccc3)cc2)cc1 | 1.6 µM
COc1cccc(CN(c2ccc(C(=O)O)cc2)S(=O)(=O)c2ccc(-c3ccccc3)cc2)c1 | 6.2 µM

The molecules below were run against T3, Polyunsaturated fatty acid 5-lipoxygenase (Homo sapiens, UniProt P09917) (assay: Inhibition of 5-LO in human neutrophils using arachidonic acid as substrate assessed as reduction in 5-LO product formation preincubated for 15 mins followed by substrate addition measured after 10 mins in presence of Ca2+ ionophore A23187 by HPLC analysis).
T3 sequence (P09917 whole entry): T1 sequence (whole entry)
Method in brief: as §1

Compound | IC50
Cc1ccc(S(=O)(=O)N(Cc2ccc(Cl)c(Cl)c2)c2ccc(C(=O)O)cc2)cc1 | 2.4 µM
O=C(O)c1ccc(N(Cc2cnc3ccccc3c2)S(=O)(=O)c2ccc(-c3ccccc3)cc2)cc1 | 2.1 µM
O=C(O)c1ccc(N(Cc2ccc3ccccc3c2)C(=O)c2ccc(-c3ccccc3)cc2)cc1 | 1.7 µM
CCCCCCN(c1ccc(C(=O)O)cc1)S(=O)(=O)c1ccc(-c2ccccc2)cc1 | 1.5 µM
O=C(O)c1ccc(N(Cc2ccccc2)S(=O)(=O)c2ccc(-c3ccccc3)cc2)cc1 | 3.3 µM
Cc1ccc(CN(c2ccc(C(=O)O)cc2)S(=O)(=O)c2ccc(-c3ccccc3)cc2)cc1 | 1 µM
O=C(O)c1ccc(N(CC2CCCCC2)S(=O)(=O)c2ccc(-c3ccccc3)cc2)cc1 | 3.4 µM
O=C(O)c1ccc(N(Cc2cccs2)S(=O)(=O)c2ccc(-c3ccccc3)cc2)cc1 | 4.4 µM
O=C(O)c1ccc(N(CC2CCCCC2)S(=O)(=O)c2ccc(Oc3ccccc3)cc2)cc1 | 5.4 µM
CC(C)(C)c1ccc(CN(c2ccc(C(=O)O)cc2)S(=O)(=O)c2ccc(C(C)(C)C)cc2)cc1 | 0.7 µM
O=C(O)c1ccc(N(Cc2ccoc2)S(=O)(=O)c2ccc(-c3ccccc3)cc2)cc1 | 8.4 µM
O=C(O)c1ccc(N(Cc2ccc3c(c2)OCO3)S(=O)(=O)c2ccc(-c3ccccc3)cc2)cc1 | 3.2 µM
Cc1ccc(S(=O)(=O)N(Cc2ccc(Oc3ccccc3)cc2)c2ccc(C(=O)O)cc2)cc1 | 3.5 µM
O=C(O)c1ccc(N(Cc2ccc3c(c2)OCCO3)S(=O)(=O)c2ccc(-c3ccccc3)cc2)cc1 | 1.1 µM
Cc1ccc(S(=O)(=O)N(Cc2ccc3ccccc3c2)c2ccc(C(=O)O)cc2)cc1 | 4.8 µM
COc1cccc(CN(c2ccc(C(=O)O)cc2)S(=O)(=O)c2ccc(-c3ccccc3)cc2)c1 | 1.3 µM
CCCCN(c1ccc(C(=O)O)cc1)S(=O)(=O)c1ccc(-c2ccccc2)cc1 | 4 µM

Each molecule was assayed against T4, Prostaglandin E synthase (Homo sapiens) (UniProt O14684) (assay: Inhibition of mPGES-1 isolated from microsomes of interleukin-1 beta-stimulated human A549 cells assessed as residual activity at 10 uM using PGH2 as substrate preincubated for 15 mins followed by substrate addition measured after 1 min by RP-HPLC analysis).
T4 sequence (whole entry): T2 sequence (O14684 whole entry)

Compound | Activity
Cc1ccc(S(=O)(=O)N(Cc2ccccc2)c2ccc(C(=O)O)cc2)cc1 | 91.3%
Cc1ccc(S(=O)(=O)N(Cc2ccccc2Cl)c2ccc(C(=O)O)cc2)cc1 | 71.7%
Cc1ccc(S(=O)(=O)N(Cc2cccs2)c2ccc(CC(=O)O)cc2)cc1 | 96.4%
Cc1ccc(CN(c2ccc(C(=O)O)cc2)S(=O)(=O)c2ccc(C)cc2)cc1 | 82.8%
O=C(O)c1ccc(N(Cc2cccs2)S(=O)(=O)c2ccc(C(=O)O)cc2)cc1 | 94.6%
Cc1ccc(S(=O)(=O)N(Cc2cccc(Cl)c2)c2ccc(C(=O)O)cc2)cc1 | 74.1%
Cc1ccc(S(=O)(=O)N(Cc2cccs2)c2ccc(C(=O)O)cc2)cc1 | 92.5%
O=C(O)c1ccc(N(Cc2ccoc2)S(=O)(=O)c2ccc(-c3ccccc3)cc2)cc1 | 56.8%
Cc1ccc(S(=O)(=O)N(Cc2ccc3ccccc3c2)c2ccc(C(=O)O)cc2)cc1 | 52.8%
CCCCN(c1ccc(C(=O)O)cc1)S(=O)(=O)c1ccc(-c2ccccc2)cc1 | 52.6%

From ChEMBL document CHEMBL4270576, “Discovery of a benzenesulfonamide-based dual inhibitor of microsomal prostaglandin E2 synthase-1 and 5-lipoxygenase that favorably modulates lipid mediator biosynthesis in inflammation” (Eur J Med Chem, 2018)
